One data set concerns Trypanosoma brucei. Briefly: Inhibition of Trypanosoma brucei recombinant His-tagged TryS expressed in Escherichia coli BL21 (DE3) assessed as residual enzyme activity by measuring inorganic phosphate release at 30 uM after 15 mins by malachite green dye based end-point assay. In outline: (§1)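 His-tagged TryS expressed in E. coli BL21(DE3), Ni-NTA then gel filtration/ion exchange purified. Reaction buffer: 100 mM HEPES pH 7.4, 5 mM DTT, 10 mM MgSO4, 0.5 mM EDTA, 9 mM NaCl, 10% DMSO; 150 µM ATP, 2 mM spermidine; glutathione 0.05 (Tb), 0.57 (Tc), 0.25 mM (Li). Stopped at 15 min, malachite green phosphate read at 650 nm, blank-corrected versus DMSO; screen at 30 µM, IC50 if >50% inhibition.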

Data set [1] deals with Trypanosoma brucei brucei. Description: Antitrypanosomal activity against bloodstream forms of Trypanosoma brucei brucei 427 stably transfected with pHD449 plasmid assessed as reduction in parasite viability after 24 hrs by propidium iodide staining based flow cytometry. The format is functional, organism-based. As to conditions: Trypanosoma brucei, 427, 24 h.
Data set [2] in a line: Selectivity index, ratio of EC50 for mouse J774 cells to EC50 for bloodstream forms of Trypanosoma brucei brucei 427 stably transfected with pHD449 plasmid. The format is toxicity, cell-based. To be noted: read-out: Ratio EC50.
Data set [3] is described as follows: Inhibition of Trypanosoma cruzi recombinant His-tagged TryS expressed in Escherichia coli BL21 (DE3) assessed as inorganic phosphate release after 15 mins by malachite green dye based end-point assay. Summed up:
as §1

The nature of data set [4]: Inhibition of Leishmania infantum recombinant His-tagged TryS expressed in Escherichia coli BL21 (DE3) assessed as inorganic phosphate release after 15 mins by malachite green dye based end-point assay. In outline: as §1
Another data set deals with Leishmania infantum. Description: Inhibition of Leishmania infantum recombinant His-tagged TryS expressed in Escherichia coli BL21 (DE3) assessed as residual enzyme activity by measuring inorganic phosphate release at 30 uM after 15 mins by malachite green dye based end-point assay. Summed up:
as §1

The test system of a further data set is Trypanosoma cruzi. Briefly: Inhibition of Trypanosoma cruzi recombinant His-tagged TryS expressed in Escherichia coli BL21 (DE3) assessed as residual enzyme activity by measuring inorganic phosphate release at 30 uM after 15 mins by malachite green dye based end-point assay. Summed up:
as §1

Data set [5] concerns Trypanosoma brucei brucei. Briefly: Antitrypanosomal activity against bloodstream forms of Trypanosoma brucei brucei 427 stably transfected with pHD449 plasmid assessed as parasite viability at 5 uM after 24 hrs by propidium iodide staining based flow cytometry. The format is functional.
A short description of data set [6]: Aqueous solubility of compound in phosphate buffer at 0.25 mg at pH 7.4 after 48 hrs by HPLC based shake flask method. The class given is physicochemical.
The next data set is filed under the species Sus scrofa. Description: Inhibition of porcine brain CK1delta/epsilon at 10 uM using CKS peptide as substrate after 30 mins by scintillation counting method. Summed up: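 Native porcine brain CK1δ/ε purified on axin 2-sepharose, assayed with 0.67 µg CKS peptide and 15 µM ATP, 30 min at 30 °C; phosphate incorporation captured on P81 paper, counted by scintillation, expressed as % of activity without inhibitor.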

Data set [7] addresses Dual specificity tyrosine-phosphorylation-regulated kinase 1A (Homo sapiens) (UniProt Q13627). Briefly: Inhibition of GST-tagged human recombinant DYRK1A expressed in Escherichia coli at 10 uM after 30 mins by scintillation counting method. Summed up:
(§2)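 Radiometric kinase assay with 15 µM ATP, 30 min at 30 °C in buffer A (10 mM MgCl2, 1 mM EGTA, 1 mM DTT, 25 mM Tris-HCl pH 7.5, 50 µg/mL heparin); BSA 0.15 mg/mL added except for CDK2. Substrates: histone H1 (CDK1, CDK2, CDK5), CDK7/9-Tide (CDK9), RS peptide (DYRK1A, CLK1), GS-1 (GSK-3). Stopped onto P81 paper, acid-washed, scintillation counted; activity as % of DMSO control.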

Data set [8] has as its target Cyclin-dependent kinase 5/CDK5 activator 1 (Homo sapiens) (UniProt Q00535+Q15078). Description: Inhibition of human recombinant CDK5/p25 expressed in Escherichia coli at 10 uM using histone H1 as substrate after 30 mins by scintillation counting method. In outline:
as §2

The target of data set [9] is CDK9/cyclin T1 (Homo sapiens) (UniProt O60563+P50750). Description: Inhibition of human recombinant CDK9/cyclinT expressed in insect cells at 10 uM using CDK7/9-Tide as substrate after 30 mins by scintillation counting method. In outline:
as §2

For the next data set, the system named is Asteroidea. Description: Inhibition of M phase starfish oocytes CDK1/cyclin B at 10 uM using histone H1 as substrate after 30 mins by scintillation counting method. Summed up:
as §2

In data set [10] the target is Dual specificity protein kinase CLK1 (Mus musculus) (UniProt P22518). Description: Inhibition of GST-tagged mouse recombinant CLK1 expressed in Escherichia coli at 10 uM after 30 mins by scintillation counting method. Summed up: as §2
Chain of Dual specificity protein kinase CLK1 (Mus musculus) (P22518 whole entry, looked up): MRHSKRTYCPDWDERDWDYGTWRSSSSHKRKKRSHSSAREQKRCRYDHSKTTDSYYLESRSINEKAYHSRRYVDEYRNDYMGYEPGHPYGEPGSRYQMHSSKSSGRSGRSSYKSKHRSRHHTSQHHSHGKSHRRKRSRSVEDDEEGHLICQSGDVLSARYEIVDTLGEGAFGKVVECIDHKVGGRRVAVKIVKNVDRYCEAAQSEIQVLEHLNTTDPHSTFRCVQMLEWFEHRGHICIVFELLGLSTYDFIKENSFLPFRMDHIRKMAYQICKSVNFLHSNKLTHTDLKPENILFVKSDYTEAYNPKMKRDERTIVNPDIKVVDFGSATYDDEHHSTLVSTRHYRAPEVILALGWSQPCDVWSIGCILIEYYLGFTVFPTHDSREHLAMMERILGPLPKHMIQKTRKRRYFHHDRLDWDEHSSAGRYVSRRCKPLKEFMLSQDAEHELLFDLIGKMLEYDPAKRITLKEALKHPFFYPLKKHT
In data set [11] the target is Glycogen synthase kinase-3 (Sus scrofa) (UniProt B2LUN4+I6LNT8). Briefly: Inhibition of porcine brain GSK-3alpha/beta at 10 uM using GS-1 as substrate after 30 mins by scintillation counting method. Summed up: as §2
Data set [12] has as its target CDK2/Cyclin A2 (Homo sapiens) (UniProt P24941+P20248). Description: Inhibition of human recombinant CDK2/cyclin A at 10 uM using histone H1 as substrate after 30 mins by scintillation counting method. The class given is protein-complex assay. Summed up:
as §2

SMILES strings stand for the structures. Calls of active or inactive are those of the source. The calls are words filed in the database; no cut-off is given here.

Chain of Cyclin-dependent kinase 5/CDK5 activator 1 (Homo sapiens) (Q00535 whole entry): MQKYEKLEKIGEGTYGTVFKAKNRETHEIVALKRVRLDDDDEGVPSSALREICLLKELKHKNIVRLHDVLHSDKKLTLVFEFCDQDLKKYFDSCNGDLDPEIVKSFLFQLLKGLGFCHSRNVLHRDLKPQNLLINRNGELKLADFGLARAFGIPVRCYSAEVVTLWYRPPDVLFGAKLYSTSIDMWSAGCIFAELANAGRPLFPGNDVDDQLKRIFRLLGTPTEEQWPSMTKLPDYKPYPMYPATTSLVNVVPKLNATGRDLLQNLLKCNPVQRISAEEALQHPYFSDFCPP
Chain of Cyclin-dependent kinase 5/CDK5 activator 1 (Homo sapiens) (Q15078 99-307 partner limits assumed): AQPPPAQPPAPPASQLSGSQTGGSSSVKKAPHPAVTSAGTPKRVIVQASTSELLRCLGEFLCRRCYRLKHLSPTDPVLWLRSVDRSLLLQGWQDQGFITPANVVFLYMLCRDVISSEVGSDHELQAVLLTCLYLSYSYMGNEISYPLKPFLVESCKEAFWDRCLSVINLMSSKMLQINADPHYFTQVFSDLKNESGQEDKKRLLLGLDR

`O=C(CN1C(=O)Cc2c([nH]c3ccc(Br)cc23)-c2ccc(Cl)cc21)NCc1cccc(Cl)c1`: in the data set on Trypanosoma brucei, the Activity is 55.9%. In data set [1], the EC50 was 1.1 µM. The selectivity ratio in [2] worked out at 91. For the same compound, the results for the IC50 in data set [3] and in data set [4] were 11 µM and 17 µM, respectively.

Regarding `COc1ccc(CNC(=O)CN2C(=O)Cc3c([nH]c4ccc(Br)cc34)-c3ccc(Cl)cc32)cc1`, in the data set on Trypanosoma brucei, the Activity amounted to 53.5%. Also, in [1], the 50% effective concentration (EC50) was found to be 1 µM. For the same compound, in data set [2], the selectivity ratio is 22. The half-maximal inhibitory concentration (IC50) in [3] came to 11 µM; in data set [4] it was 24 µM.

On to `O=C(CN1C(=O)Cc2c([nH]c3ccc(Br)cc23)-c2ccc(Cl)cc21)NCc1ccc(C(F)(F)F)cc1`, for which the Activity amounted to 63.5% in the data set with Trypanosoma brucei and 55.4% in the data set with Leishmania infantum. Besides, in data set [1], the EC50 was determined as 1.8 µM. In addition, in data set [2], the selectivity ratio was over 18. The 50% inhibitory concentration (IC50) in [3] is 9 µM.

For `CNCCNC(=O)CN1C(=O)Cc2c([nH]c3ccc(C(F)(F)F)cc23)-c2ccccc21`, the figures for the Activity in the data set on Trypanosoma cruzi and in the data set with Trypanosoma brucei were 44.5% and 70%, respectively. For the same compound, in data set [1], the EC50 came out at 8.3 µM. For the same compound, the selectivity ratio in [2] is 1. Moreover, the 50% inhibitory concentration (IC50) in data set [4] was determined as 0.35 µM.

On to `O=C(CN1C(=O)Cc2c([nH]c3ccc(Br)cc23)-c2ccc(Cl)cc21)NCc1ccccc1Cl`, for which the figures for the Activity (in the data set with Trypanosoma brucei; in data set [5]) were 55.3% and 53.2%, respectively. Moreover, the figures for the IC50 in [3] and in data set [4] were 11 µM and 23 µM, respectively.

In the case of `Cc1ccc(CNC(=O)CN2C(=O)Cc3c([nH]c4ccc(Br)cc34)-c3ccc(Cl)cc32)cc1`, the Activity in the data set with Trypanosoma brucei came out at 53.7%; in the data set with Leishmania infantum it was 48.6%. Moreover, the EC50 in [1] turned out to be 0.3 µM. Also, the selectivity ratio in data set [2] was over 167. Also, the IC50 in data set [3] amounted to 9 µM. Besides, in [6], the thermodynamic solubility at 48 h was under 0.48 µM.

In the case of `O=C(CN1C(=O)Cc2c([nH]c3ccc(Br)cc23)-c2ccc(Cl)cc21)NCc1ccc(Cl)c(Cl)c1`, in the data set on Trypanosoma brucei, the Activity was 42%. In addition, in [1], the half-maximal effective concentration (EC50) worked out at 0.84 µM. Further, the selectivity ratio in data set [2] amounted to 12. In addition, the figures for the concentration for half-maximal inhibition (IC50) in data set [3] and in data set [4] were 9 µM and 19 µM, respectively.

As to `O=C(CN1C(=O)Cc2c([nH]c3ccc(Br)cc23)-c2ccc(Cl)cc21)NCc1ccccc1`, the Activity in the data set with Trypanosoma cruzi is 72.8%; in the data set on Trypanosoma brucei, 45.2%; in the data set with Leishmania infantum it was 50%. The inhibition entry (in the data set listed under Sus scrofa; in data set [7]; in [8]; in data set [9]; in the data set with Asteroidea; in [10]) was “inactive” each time. In addition, the inhibition entry in data set [11] and in data set [12] was “inactive” each time. In addition, the concentration giving a half-maximal response (EC50) in data set [1] was determined as 0.04 µM. Moreover, the selectivity ratio in [2] amounted to 1410. This compound also had a solubility (thermodynamic) at 48 h in [6] of under 0.49 µM.

Regarding `O=C(CN1C(=O)Cc2c([nH]c3ccc(Br)cc23)-c2ccc(Cl)cc21)NCc1ccc(Cl)cc1`, the figures for the Activity in the data set with Trypanosoma brucei and in the data set with Leishmania infantum were 50.1% and 109%, respectively. Further, the concentration for a half-maximal effect (EC50) in data set [1] was 0.8 µM. Besides, the selectivity ratio in [2] is over 62. The IC50 in data set [3] worked out at 11 µM.

Turning to `O=C(CN1C(=O)Cc2c([nH]c3ccc(Br)cc23)-c2ccc(Cl)cc21)NCc1cccnc1`, the Activity in the data set on Trypanosoma brucei is 64.8%; in [5], 59.4%. The results for the half-maximal inhibitory concentration (IC50) in data set [3] and in data set [4] were 9 µM and 11 µM, respectively.

In the case of `O=C(CN1C(=O)Cc2c([nH]c3ccc(Br)cc23)-c2ccc(Cl)cc21)NCc1ccccn1`, the Activity is 54.8% in the data set on Trypanosoma cruzi, 75.8% in the data set with Trypanosoma brucei, 33.8% in [5] and 95.5% with Leishmania infantum.

For `O=C(CN1C(=O)Cc2c([nH]c3ccc(Br)cc23)-c2ccc(Cl)cc21)NCc1ccc(O)cc1`, the Activity with Trypanosoma brucei amounted to 58%. Besides, the EC50 in data set [1] came out at 0.84 µM. For the same compound, in data set [2], the selectivity ratio was 238. Besides, the IC50 in data set [3] amounted to 9 µM; in [4] it was 10 µM. The thermodynamic solubility at 48 h in data set [6] was under 4.8 µM.

As for `O=C(CN1C(=O)Cc2c([nH]c3ccc(Br)cc23)-c2ccc(Cl)cc21)NCc1ccncc1`, the Activity with Trypanosoma cruzi came to 58.1%; in the data set on Trypanosoma brucei it was 65.2%; in data set [5], 49.1%. For the same compound, in [4], the 50% inhibitory concentration (IC50) is 1.2 µM.

The record behind these values is ChEMBL document CHEMBL3817827, “5-Substituted 3-chlorokenpaullone derivatives are potent inhibitors of Trypanosoma brucei bloodstream forms” (Bioorg Med Chem, 2016).
